Common to all, as to assay type: functional
Test [1] relates to Escherichia coli. The experiment in a line: Antibacterial activity against Escherichia coli MTCC 443 by broth dilution method. In short, it runs like this:
(§1)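 Test bacteria kept on nutrient agar slants and subcultured in Petri dishes before testing. Nutrient agar and nutrient broth media. Compounds dissolved in acetone. MIC determined by broth dilution.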

Test [2] has as its system Rhizopus arrhizus. The experiment in a line: Antifungal activity against Rhizopus oryzae MTCC 262 at 100 ug/ml by agar cup diffusion method. The following applies: read-out: IZ. In short, it runs like this:
(§2)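 Agar cup diffusion on autoclaved potato dextrose agar (15 lb/inch², 20 min). A week-old culture was spread over the solidified agar, and 6 mm cups were bored. Compounds were in DMSO at 100–150; amphotericin-B reference at 50; DMSO control. Plates held at 28 °C for 48 h. Inhibition zone diameter read in mm.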

Test [3] concerns Candida albicans. Kind of test: Antifungal activity against Candida albicans MTCC 227 at 150 ug/ml by agar cup diffusion method. The conditions noted are these: read-out: IZ. In outline:
as §2

Test [4] deals with Bacillus subtilis. Kind of test: Antibacterial activity against Bacillus subtilis MTCC 441 by broth dilution method. In outline: as §1
(Dilution methods test growth across graded concentrations, often in twofold steps.)

In test [5] the test system is Candida albicans. Kind of test: Antifungal activity against Candida albicans MTCC 227 at 100 ug/ml by agar cup diffusion method. The conditions noted are these: read-out: IZ. In short, it runs like this: as §2
For test [6], the system named is Pseudomonas aeruginosa. The experiment in a line: Antibacterial activity against Pseudomonas aeruginosa MTCC 1688 by broth dilution method. In short, it runs like this: as §1
The subject of test [7] is Staphylococcus aureus. The experiment in a line: Antibacterial activity against Staphylococcus aureus MTCC 96 by broth dilution method. In short, it runs like this:
as §1

The subject of test [8] is Rhizopus arrhizus. Kind of test: Antifungal activity against Rhizopus oryzae MTCC 262 at 150 ug/ml by agar cup diffusion method. The following applies: read-out: IZ. In outline:
as §2

Test [9] has as its system Aspergillus niger. The experiment in a line: Antifungal activity against Aspergillus niger MTCC 1344 at 150 ug/ml by agar cup diffusion method. The conditions noted are these: read-out: IZ. In short, it runs like this:
as §2

Test [10] concerns Aspergillus niger. The experiment in a line: Antifungal activity against Aspergillus niger MTCC 1344 at 100 ug/ml by agar cup diffusion method. The conditions noted are these: read-out: IZ. In outline: as §2
Test [11] relates to Aspergillus niger. Kind of test: Antifungal activity against Aspergillus niger MTCC 1344 at 50 ug/ml by agar cup diffusion method. The following applies: MTCC 1344, read-out: IZ. In short, it runs like this:
as §2

In test [12] the test system is Rhizopus arrhizus. Kind of test: Antifungal activity against Rhizopus oryzae MTCC 262 at 50 ug/ml by agar cup diffusion method. The following applies: MTCC 262, read-out: IZ. In outline:
as §2

Test [13] relates to Saccharomyces cerevisiae. The experiment in a line: Antifungal activity against Saccharomyces cerevisiae MTCC 36 at 50 ug/ml by agar cup diffusion method. The conditions noted are these: MTCC 36, read-out: IZ. In outline: as §2
For test [14], the system named is Candida albicans. Kind of test: Antifungal activity against Candida albicans MTCC 227 at 50 ug/ml by agar cup diffusion method. The conditions noted are these: MTCC 227, read-out: IZ.

The structures appear in SMILES notation. Converted amounts (≈) assume the structure as drawn.

Broadly, the MIC is the smallest concentration in the dilution series that meets the test's criterion for growth inhibition. Lower therefore signals a more susceptible organism.

Consider `N#Cc1c(-c2ccccc2)cc(C(F)(F)F)c2c3n(nc12)[C@H]1C=CCC[C@H]1CN3`, for which the minimum inhibitory concentration (MIC) stood at 37.5 µg/mL (≈ 95.1 µM) in test [1], 150 µg/mL (≈ 380 µM) in test [4], 75 µg/mL (≈ 190 µM) in [6] and 75 µg/mL (≈ 190 µM) in [7]. For the same compound, the results for the zone of inhibition at 100 µg/mL in [2], in test [5] and in test [10] were 8 mm, 7 mm and 10 mm, respectively. Further, the zone of inhibition at 150 µg/mL came to 8 mm in [3], 12 mm in test [8] and 12 mm in [9].

In the case of `CC1(c2ccccc2)CCNc2c3c(C(F)(F)F)cc(-c4ccccc4)c(C#N)c3nn21` (configuration not stated), the MIC in [1] turned out to be 37.5 µg/mL (≈ 86.7 µM); in test [4] it was 75 µg/mL (≈ 173 µM); in [6], 75 µg/mL (≈ 173 µM); in test [7], 75 µg/mL (≈ 173 µM). Moreover, the zone of inhibition at 150 µg/mL in test [3] is 9 mm; in [8] it was 12 mm. Moreover, the zone of inhibition at 100 µg/mL in test [5] was found to be 8 mm.

For the compound `N#Cc1c(-c2ccccc2)cc(C(F)(F)F)c2c3n(nc12)[C@@]1(c2ccccc2)CCCC[C@H]1CN3`, the MIC was found to be 37.5 µg/mL (≈ 79.4 µM) in [1], 75 µg/mL (≈ 159 µM) in test [4], 75 µg/mL (≈ 159 µM) in test [6] and 37.5 µg/mL (≈ 79.4 µM) in [7]. Further, the figures for the zone of inhibition at 150 µg/mL in test [3], in [8] and in [9] were 11 mm, 9 mm and 10 mm, respectively. The zone of inhibition at 100 µg/mL in [5] was 9 mm.

In the case of `N#Cc1c(C(F)(F)F)cc(-c2ccccc2)c2c3n(nc12)[C@H]1OCCC[C@H]1CN3`, the MIC in test [1] was 75 µg/mL (≈ 188 µM); in test [4] it was 150 µg/mL (≈ 377 µM); in [6] it was 150 µg/mL (≈ 377 µM); in [7], 150 µg/mL (≈ 377 µM). Moreover, the zone of inhibition at 150 µg/mL in [3] worked out at 10 mm; in test [8], 9 mm. For the same compound, the zone of inhibition at 100 µg/mL in [5] turned out to be 8 mm.

Consider `N#Cc1c(C(F)(F)F)cc(-c2ccccc2)c2c3n(nc12)C(c1ccccc1)CCN3` (configuration not stated), for which the zone of inhibition at 100 µg/mL in [2] turned out to be 8 mm. For the same compound, the zone of inhibition at 150 µg/mL in test [8] was determined as 10 mm.

As for `N#Cc1c(-c2ccccc2)cc(C(F)(F)F)c2c3n(nc12)[C@H]1OCCC[C@H]1CN3`, the MIC in [1] was 75 µg/mL (≈ 188 µM); in test [4], 150 µg/mL (≈ 377 µM); in test [6], 150 µg/mL (≈ 377 µM); in test [7], 75 µg/mL (≈ 188 µM). In addition, the zone of inhibition at 100 µg/mL in test [2] was 9 mm.

On to `C=CC1(C)CCNc2c3c(-c4ccccc4)cc(C(F)(F)F)c(C#N)c3nn21` (configuration not stated), for which the MIC in [1] turned out to be 150 µg/mL (≈ 392 µM); in [4], 75 µg/mL (≈ 196 µM); in test [6], 75 µg/mL (≈ 196 µM); in [7], 150 µg/mL (≈ 392 µM).

Take `N#Cc1c(-c2ccccc2)cc(C(F)(F)F)c2c3n(nc12)[C@H]1C=CC[C@H]1CN3`: the MIC in test [1] is 37.5 µg/mL (≈ 98.6 µM); in test [4] it was 150 µg/mL (≈ 394 µM); in [6], 75 µg/mL (≈ 197 µM); in [7], 37.5 µg/mL (≈ 98.6 µM). The zone of inhibition at 150 µg/mL in test [3] was 9 mm; in test [9], 10 mm.

With `N#Cc1c(-c2ccccc2)cc(C(F)(F)F)c2c3n(nc12)C(c1ccccc1)CCN3` (configuration not stated), the MIC is 25 µg/mL (≈ 59.7 µM) in test [1], 50 µg/mL (≈ 119 µM) in test [4], 50 µg/mL (≈ 119 µM) in [6] and 50 µg/mL (≈ 119 µM) in test [7].

`C=CC1(C)CCNc2c3c(C(F)(F)F)cc(-c4ccccc4)c(C#N)c3nn21` (configuration not stated): the MIC turned out to be 150 µg/mL (≈ 392 µM) in test [1], 150 µg/mL (≈ 392 µM) in test [4], 150 µg/mL (≈ 392 µM) in test [6] and 75 µg/mL (≈ 196 µM) in [7]. Moreover, the zone of inhibition at 150 µg/mL in [3] and in [9] was 8 mm throughout. Also, the zone of inhibition at 100 µg/mL in test [5] and in test [10] was 7 mm each time.

Turning to `N#Cc1c(-c2ccccc2)cc(C(F)(F)F)c2c3n(nc12)[C@H]1c2ccccc2C[C@H]1CN3`, the MIC in test [1] was 75 µg/mL (≈ 174 µM); in [4], 75 µg/mL (≈ 174 µM); in [6], 150 µg/mL (≈ 348 µM); in test [7] it was 150 µg/mL (≈ 348 µM). Further, the zone of inhibition at 100 µg/mL in [2] is 7 mm. The zone of inhibition at 150 µg/mL in [8] and in test [9] was 9 mm in each case.

As to `C[C@@H]1[C@H](O)[C@@H](C)/C=C/C=C/C=C/C=C/C=C/C=C/C=C/[C@H](O[C@@H]2O[C@H](C)[C@@H](O)[C@H](N)[C@@H]2O)C[C@@H]2O[C@](O)(C[C@@H](O)C[C@@H](O)[C@H](O)CC[C@@H](O)C[C@@H](O)CC(=O)O[C@H]1C)C[C@H](O)[C@H]2C(=O)O` [AMPHOTERICIN B], the zone of inhibition at 50 µg/mL in test [11] stood at 23.5 mm; in test [12] it was 26 mm; in [13], 23 mm; in test [14], 22 mm.
